Assay results: ChEMBL document CHEMBL1926683, “Synthesis and anticancer activity of 4β-alkylamidochalcone and 4β-cinnamido linked podophyllotoxins as apoptotic inducing agents” (Eur J Med Chem, 2012)
Calls of active or inactive are those of the source. The calls are words filed in the database; no cut-off is given here.

Columns and labels:
[1] = tested on: A549; test: Induction of apoptosis in human A549 cells assessed as cytoplasmic condensation at 5 uM after 24 hrs by Hoechst staining-based fluorescent microscopic analysis; type: functional, cell-based
Procedure, shortened: (§1)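 A-549 cells (10,000) were grown on 18-mm coverslips for 24 h, given fresh medium, then treated 24 h. Vehicle control was 0.001% DMSO. Hoechst 33258 was added to medium at […]. Apoptotic cells were quantified manually by field counts scoring cytoplasmic condensation, apoptotic bodies, nuclear fragmentation and relative fluorescence.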

[2] = tested on: A549; test: Cell cycle arrest in human A549 cells assessed as accumulation at G0/G1 phase at 5 uM after by propidium iodide staining-based fluorescence analysis (reference value: 83.43%); type: functional
[3] = tested on: A549; test: Cell cycle arrest in human A549 cells assessed as accumulation at subG1 phase at 1 uM after by propidium iodide staining-based fluorescence analysis (reference value: 2.74%); type: functional
[4] = tested on: A549; test: Induction of apoptosis in human A549 cells assessed as cytoplasmic condensation at 2 uM after 24 hrs by Hoechst staining-based fluorescent microscopic analysis; type: functional, cell-based; procedure, shortened: as §1
[5] = tested on: A549; test: Induction of apoptosis in human A549 cells assessed as presence of apoptotic bodies at 5 uM after 24 hrs by Hoechst staining-based fluorescent microscopic analysis; type: functional, cell-based; procedure, shortened: as §1
[6] = tested on: A549; test: Induction of apoptosis in human A549 cells assessed as induction of DNA fragmentation at 5 uM after 48 hrs by agarose gel electrophoresis; type: functional, cell-based
Procedure, shortened: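 A-549 cells (1 × 10⁶, six-well plates) were treated 48 h after 24 h attachment. Cells were pelleted, PBS-washed and lysed. Supernatant was treated with 10% SDS and RNase-A for 2 h at 56 °C, then proteinase K for 2 h at 37 °C. DNA was precipitated with ammonium acetate and ice-cold ethanol at −80 °C, pelleted, washed with 80% ethanol, and run for ladder pattern against a 50 bp marker.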

[7] = tested on: A549; test: Induction of apoptosis in human A549 cells assessed as caspase 3 activation using Ac-DEVD as substrate at 2 uM after 48 hrs by fluorometric analysis relative to control; type: functional
Procedure, shortened: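 A-549 cells were seeded at 2.5 × 10⁵/well and treated. Cells were scraped into PBS, pelleted, lysed on ice 20–30 min, and cleared at 13,200 rpm. Lysate was mixed with 2X assay buffer and Ac-DEVD-AFC substrate and reacted 1 h. AFC fluorescence (ex 400, em 505 nm) was read every 5 min, expressed as fold over control. Mean of two experiments in triplicate.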

[8] = tested on: ACHN; test: Anticancer activity against human ACHN cells after 48 hrs by MTT assay; type: functional, cell-based
Procedure, shortened: (§2)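 MTT assay. Cells seeded at 1 × 10⁴/well in DMEM with 10% FBS and held 24 h at 37 °C in CO₂. Compounds were diluted in culture medium and added alongside vehicle controls, then incubated 48 h. MTT (5 mg/ml stock) was added for 4 h. Supernatant was removed, formazan dissolved in DMSO, and absorbance read at 540 nm.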

[9] = tested on: MCF7; test: Anticancer activity against human MCF7 cells after 48 hrs by MTT assay; type: functional, cell-based; settings: MCF7, 48 h; procedure, shortened: as §2
[10] = tested on: A549; test: Anticancer activity against human A549 cells after 48 hrs by MTT assay; type: functional, cell-based; settings: A549, 48 h; procedure, shortened: as §2
[11] = tested on: HT-29; test: Anticancer activity against human HT-29 cells after 48 hrs by MTT assay; type: functional, cell-based; settings: HT-29, 48 h; procedure, shortened: as §2
[12] = tested on: A549; test: Cell cycle arrest in human A549 cells assessed as accumulation at G2/M phase at 5 uM after by propidium iodide staining-based fluorescence analysis (reference value: 9.27%); type: functional
[13] = tested on: A-375; test: Anticancer activity against human A375 cells after 48 hrs by MTT assay; type: functional, cell-based; settings: A-375, 48 h; procedure, shortened: as §2
[14] = tested on: A549; test: Cell cycle arrest in human A549 cells assessed as accumulation at subG1 phase at 5 uM after by propidium iodide staining-based fluorescence analysis (reference value: 2.74%); type: functional
[15] = tested on: A549; test: Induction of apoptosis in human A549 cells assessed as nuclear fragmentation at 5 uM after 24 hrs by Hoechst staining-based fluorescent microscopic analysis; type: functional, cell-based; procedure, shortened: as §1
[16] = tested on: A549; test: Cell cycle arrest in human A549 cells assessed as accumulation at G2/M phase at 1 uM after by propidium iodide staining-based fluorescence analysis (reference value: 9.27%); type: functional
[17] = tested on: A549; test: Induction of apoptosis in human A549 cells assessed as presence of apoptotic bodies at 2 uM after 24 hrs by Hoechst staining-based fluorescent microscopic analysis; type: functional, cell-based; procedure, shortened: as §1
[18] = tested on: A549; test: Induction of apoptosis in human A549 cells assessed as nuclear fragmentation at 2 uM after 24 hrs by Hoechst staining-based fluorescent microscopic analysis; type: functional, cell-based; procedure, shortened: as §1
[19] = tested on: A549; test: Cell cycle arrest in human A549 cells assessed as accumulation at S phase at 5 uM after by propidium iodide staining-based fluorescence analysis (reference value: 2.74%); type: functional
[20] = tested on: A549; test: Cell cycle arrest in human A549 cells assessed as accumulation at S phase at 1 uM after by propidium iodide staining-based fluorescence analysis (reference value: 2.74%); type: functional
[21] = tested on: A549; test: Cell cycle arrest in human A549 cells assessed as accumulation at G0/G1 phase at 1 uM after by propidium iodide staining-based fluorescence analysis (reference value: 83.43%); type: functional

| SMILES | IC50 [8] | IC50 [9] | IC50 [10] | IC50 [11] | IC50 [13] | also measured |
| --- | --- | --- | --- | --- | --- | --- |
| COc1cc([C@@H]2c3cc4c(cc3[C@@H](NC(=O)/C=C/c3ccccc3)[C@H]3COC(=O)[C@H]23)OCO4)cc(OC)c1OC | 3.91 µM | 19.7 µM | 2.7 µM | 2.36 µM | 13.4 µM | Activity [1]: Active; Activity [2]: 18.65%; Activity [3]: 3.29%; Activity [4]: Active; Activity [5]: Active; Activity [6]: Active; fold change (FC) [7]: 4; Activity [12]: 67.78%; Activity [14]: 2.62%; Activity [15]: Active; Activity [16]: 61.89%; Activity [17]: Active; Activity [18]: Active; Activity [19]: 8.64%; Activity [20]: 9.5%; Activity [21]: 23.39% |
| COc1cc([C@@H]2c3cc4c(cc3[C@@H](O[C@@H]3O[C@@H]5CO[C@@H](C)O[C@H]5[C@H](O)[C@H]3O)[C@H]3COC(=O)[C@H]23)OCO4)cc(OC)c1O [ETOPOSIDE] | 7.61 µM | 0.68 µM | 2.34 µM | 1.81 µM | 1.39 µM | Activity [1]: Active; Activity [3]: 2.89%; Activity [4]: Active; Activity [5]: Active; Activity [6]: Active; fold change (FC) [7]: 6; Activity [15]: Active; Activity [16]: 19.21%; Activity [17]: Active; Activity [18]: Active; Activity [20]: 7.23%; Activity [21]: 69.82% |
| COc1cc(/C=C/C(=O)c2c(C)nc3ccccc3c2-c2ccccc2)ccc1OCC(=O)N[C@@H]1c2cc3c(cc2[C@@H](c2cc(OC)c(OC)c(OC)c2)[C@H]2C(=O)OC[C@@H]21)OCO3 | 15.7 µM | 11.2 µM | 13.4 µM | 7.75 µM | 7.7 µM | – |
| COc1cc(/C=C/C(=O)c2cccc([N+](=O)[O-])c2)ccc1OCCCCCC(=O)N[C@@H]1c2cc3c(cc2[C@@H](c2cc(OC)c(OC)c(OC)c2)[C@H]2C(=O)OC[C@@H]21)OCO3 | 11.9 µM | 18.1 µM | 10.7 µM | 8.75 µM | 10.8 µM | – |
| COc1cc(/C=C/C(=O)c2c(C)nc3ccccc3c2-c2ccccc2)ccc1OCCCCCC(=O)N[C@@H]1c2cc3c(cc2[C@@H](c2cc(OC)c(OC)c(OC)c2)[C@H]2C(=O)OC[C@@H]21)OCO3 | 9.46 µM | 2.2 µM | 7.7 µM | 8.9 µM | 6.8 µM | – |
| COc1cc(/C=C/C(=O)c2cc(OC)c(OC)c(OC)c2)ccc1OCC(=O)N[C@@H]1c2cc3c(cc2[C@@H](c2cc(OC)c(OC)c(OC)c2)[C@H]2C(=O)OC[C@@H]21)OCO3 | 8.51 µM | 14.9 µM | 10.7 µM | 9.54 µM | 7.8 µM | – |
| COc1cc([C@@H]2c3cc4c(cc3[C@@H](NC(=O)/C=C/c3ccc(C(F)(F)F)cc3)[C@H]3COC(=O)[C@H]23)OCO4)cc(OC)c1OC | 2.18 µM | 19.2 µM | 2.1 µM | 0.37 µM | 18 µM | Activity [1]: Active; Activity [2]: 39.84%; Activity [3]: 4.51%; Activity [4]: Active; Activity [5]: Active; Activity [6]: Active; fold change (FC) [7]: 4; Activity [12]: 43.39%; Activity [14]: 4.43%; Activity [15]: Active; Activity [16]: 38.11%; Activity [17]: Active; Activity [18]: Active; Activity [19]: 10.16%; Activity [20]: 9.54%; Activity [21]: 45.23% |
| COc1cc([C@@H]2c3cc4c(cc3[C@@H](NC(=O)/C=C/c3ccc([N+](=O)[O-])cc3)[C@H]3COC(=O)[C@H]23)OCO4)cc(OC)c1OC | 12.8 µM | 10.1 µM | 8.2 µM | 18.1 µM | 14.5 µM | – |
| COc1ccc(/C=C/C(=O)c2cc(OC)c(OC)c(OC)c2)cc1OCCCCCC(=O)N[C@@H]1c2cc3c(cc2[C@@H](c2cc(OC)c(OC)c(OC)c2)[C@H]2C(=O)OC[C@@H]21)OCO3 | 13.4 µM | 12.6 µM | 16.7 µM | 6.47 µM | 10.3 µM | – |
| COc1cc(/C=C/C(=O)c2c(C)nc3ccccc3c2C)ccc1OCC(=O)N[C@@H]1c2cc3c(cc2[C@@H](c2cc(OC)c(OC)c(OC)c2)[C@H]2C(=O)OC[C@@H]21)OCO3 | 10.8 µM | 13.8 µM | 15.4 µM | 12.3 µM | 14.5 µM | – |
| COc1ccc(/C=C/C(=O)N[C@@H]2c3cc4c(cc3[C@@H](c3cc(OC)c(OC)c(OC)c3)[C@H]3C(=O)OC[C@@H]32)OCO4)cc1 | 17.8 µM | 15.7 µM | 7.7 µM | 17.6 µM | 19.1 µM | – |
| O=C(O)/C=C/c1ccc(C(F)(F)F)cc1 | 128 µM | 142 µM | 56 µM | 75 µM | 91 µM | – |
| COc1cc(C(=O)/C=C/c2ccc(OCC(=O)N[C@@H]3c4cc5c(cc4[C@@H](c4cc(OC)c(OC)c(OC)c4)[C@H]4C(=O)OC[C@@H]43)OCO5)cc2)cc(OC)c1OC | 10.2 µM | 24.2 µM | 19.1 µM | 12.4 µM | 25.8 µM | – |
| COc1cc([C@@H]2c3cc4c(cc3[C@@H](NC(=O)/C=C/c3ccc(Cl)cc3)[C@H]3COC(=O)[C@H]23)OCO4)cc(OC)c1OC | 7.54 µM | 13.7 µM | 8.8 µM | 11.4 µM | 5.7 µM | – |
